According to ChEMBL document CHEMBL1147895, “Novel synthetic approach to N-aryl-4-(3-pyridyl)thiazol-2-amine and analogues using HMCM-41 as catalyst, and their biological evaluation as human platelet aggregation inhibitors” (Eur J Med Chem, 2007):

Test system: Platelet
Experiment: Inhibition of ADP-induced human platelet aggregation
Format: functional, cell-based
Outline: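 Human PRP from fasted, medication-free healthy male volunteers: citrated blood (0.38% final) spun at 800 rpm for 10 min; PPP from a 2500 rpm, 10 min spin. Compounds in DMSO (0.01% final) preincubated 2 min at 37 °C before ADP activation. Born turbidimetry; maximum curve height read, % inhibition versus vehicle; IC50 from linear regression of % inhibition against concentration.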

Row | Compound | IC50 [nM]
1 | N=C(N)c1ccc(-c2csc(N(CCC(=O)O)C3CCN(CC(=O)O)CC3)n2)cc1 | 46
2 | N=C(N)c1ccc(-c2csc(N(Cc3ccccc3)C3CCN(CC(=O)O)CC3)n2)cc1 | 230
3 | N=C(N)c1ccc(-c2csc(NC3CCN(C(C(=O)O)c4ccccc4Cl)CC3)n2)cc1 (stereo not drawn) | 6000
4 | CN(c1nc(-c2ccc(C(=N)N)cc2)cs1)C1CCN(CC(=O)O)CC1 | 160
5 | N=C(N)c1ccc(-c2csc(N(CCCC(=O)O)C3CCN(CC(=O)O)CC3)n2)cc1 | 96
6 | N=C(N)c1ccc(-c2csc(N(CC(=O)O)C3CCN(CC(=O)O)CC3)n2)cc1 | 170
7 | N=C(N)c1ccc(-c2csc(NC3CCN(C(CC(=O)O)C(=O)O)CC3)n2)cc1 (stereo not drawn) | 85
8 | CC(C(=O)O)N1CCC(Nc2nc(-c3ccc(C(=N)N)cc3)cs2)CC1 (stereo not drawn) | 250
9 | Nc1nc(-c2cccnc2)c[s+]1[O-] (stereo not drawn) | 1410
10 | Cc1ccc(Nc2nc(-c3cccnc3)cs2)cc1 | 2000

The remaining lines, values ahead:

Row | IC50 [nM] | Compound
11 | > 10000 | CC(C)(C(=O)O)N1CCC(Nc2nc(-c3ccc(C(=N)N)cc3)cs2)CC1
12 | 1800 | N=C(N)c1ccc(-c2csc(NC3CCN(CCC(=O)O)CC3)n2)cc1
13 | 42 | N=C(N)c1ccc(-c2csc(NC3CCN(CC(=O)O)CC3)n2)cc1
14 | 65 | N=C(N)c1ccc(-c2csc(NC3CCN(C(C(=O)O)c4ccccc4)CC3)n2)cc1 (stereo not drawn)
15 | 1350 | CCc1ccccc1Nc1nc(-c2cccnc2)cs1
16 | 2190 | CCc1cccc(CC)c1Nc1nc(-c2cccnc2)cs1
17 | 484 | Fc1ccccc1Nc1nc(-c2cccnc2)cs1
18 | 2890 | c1cncc(-c2csc(Nc3cccc4ccccc34)n2)c1
